SMILES strings stand for the structures. Calls of active or inactive are those of the source. No cut-off for these calls is given here. Where only a bound is given, the exact number is not on record here.

As usually defined, the CC50 is the concentration that lowers cell viability or growth by half. In general, IC50 refers to the concentration that inhibits the measured activity by half. High values mean a need for much substance, low ones inhibition by little substance.

T1 sequence (B4URF0 whole entry): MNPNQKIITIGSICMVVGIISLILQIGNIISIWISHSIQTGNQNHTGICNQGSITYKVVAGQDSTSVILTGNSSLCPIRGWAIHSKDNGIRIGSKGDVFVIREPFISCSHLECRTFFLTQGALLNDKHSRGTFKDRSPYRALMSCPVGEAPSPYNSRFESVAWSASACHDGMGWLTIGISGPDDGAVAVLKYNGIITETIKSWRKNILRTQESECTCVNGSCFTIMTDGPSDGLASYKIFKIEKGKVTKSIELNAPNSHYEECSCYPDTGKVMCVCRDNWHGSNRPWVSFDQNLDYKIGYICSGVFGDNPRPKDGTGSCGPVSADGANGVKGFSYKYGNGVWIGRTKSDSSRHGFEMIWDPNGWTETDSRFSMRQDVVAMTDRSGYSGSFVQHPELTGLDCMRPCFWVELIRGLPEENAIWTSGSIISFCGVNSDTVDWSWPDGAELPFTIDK

The test system of one series is Influenza A virus. The experiment in a line: Antiviral activity against influenza A virus A/PR/8/34(H1N1) infected in MDCK cells at 15.92 uM after 24 hrs by immunofluorescence assay. In kind it is functional, organism-based.
Conditions: not given
The gist of the method:
(§1)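 MDCK cells on chamber slides infected with A/PR/8/34 at 1000 TCID50/mL for 2 h in infection medium (DMEM, 0.5% BSA, 1.5 µg/mL trypsin). Then cultured with compound in 5% FBS DMEM for 24 h at 37 °C. Cells fixed in 4% paraformaldehyde, permeabilised, stained with anti-M1 monoclonal antibody, FITC anti-mouse IgG secondary and DAPI. Fluorescence-positive cells counted by fluorescence microscopy.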
Take `COc1c(C)c(O)c(C)c(O)c1C(=O)/C=C/c1ccc(O)cc1`: the result was Active.

Another series deals with Influenza A virus. Briefly: Antiviral activity against influenza A virus A/PR/8/34(H1N1) infected in MDCK cells at 3.18 uM after 24 hrs by immunofluorescence assay. In kind it is functional, organism-based.
Conditions: not given
The method, boiled down:
as §1
Turning to `COc1c(C)c(O)c(C)c(O)c1C(=O)/C=C/c1ccc(O)cc1`, the result was Active.

In a further series the test system is Influenza A virus. Briefly: Antiviral activity against influenza A virus A/PR/8/34(H1N1) infected in MDCK cells assessed as protection against virus-induced cytopathic effect after 3 to 4 days by neutral red dye assay.
Conditions: not given
In kind it is functional. The gist of the method:
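Near-confluent MDCK monolayers (1 × 10^5 cells/well) inoculated with virus for 1 h, then medium replaced with DMEM containing 10 µg/mL trypsin plus compounds at several concentrations. Incubated 3-4 days at 37 °C, 5% CO2.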
(Damage to the host cells serves as the signal in cytopathic effect assays.)
On to `COc1c(C)c(O)c(C)c(O)c1C(=O)/C=C/c1ccc(O)cc1`, for which the half-maximal cytotoxic concentration (CC50) is more than 120 µM.
On to `COc1cc(O)c(C)c(O)c1C(=O)/C=C/c1ccccc1`, for which the half-maximal cytotoxic concentration (CC50) is 135 µM.
Still for that read-out and setting: the same measure for `COc1c(C)c(O)c(C)c(O)c1C(=O)/C=C/c1ccccc1`: 78.4 µM.
For the molecule `COc1c(C)c(O)c(C)c(O)c1C(=O)/C=C/c1ccccc1O`, the CC50 was more than 120 µM.

The next series addresses T1, Neuraminidase (Influenza A virus, UniProt B4URF0). The experiment in a line: Inhibition of Influenza A virus (A/Sw/Kor/CAH1/04 (H1N1) KCTC 11165BP neuraminidase after 30 mins by spectrofluorimetric analysis.
Conditions: not given
The molecule `Cc1c(O)c(C)c2c(c1O)C(=O)C[C@@H](c1ccccc1)O2` [DEMETHOXYMATTEUCINOL] registered an IC50 of 334 µM.
The same measure, in the same setting: in the case of `Cc1c(O)cc(O)c2c1O[C@H](c1ccccc1)CC2=O` it was more than 500 µM; in that of `Cc1c(O)c(C)c2c(c1O)C(=O)[C@H](O)[C@@H](c1ccccc1)O2`, 375 µM; in that of `COc1c(C)c(O)c2c(c1C)O[C@H](c1ccccc1)CC2=O`, more than 500 µM.
On the same count and under the same terms, the same measure for `COc1c(C)c(O)c(C)c2occ(-c3ccccc3)c(=O)c12`: 431 µM; for `COc1c(C)c(O)c(C)c2c1C(=O)C[C@@](O)(c1ccccc1)O2`: 283 µM.
`COc1cc(O)c(C)c2c1C(=O)C[C@@H](c1ccccc1)O2` yielded an IC50 of more than 500 µM.
In the case of `COc1c(C)c(O)c2c(c1C=O)O[C@H](c1ccccc1)CC2=O`, the IC50 was found to be 290 µM.
In turn, `COc1c(C)c(O)c(C)c2oc(-c3ccccc3)cc(=O)c12` showed an IC50 of 414 µM.
Still for that read-out and setting: in the case of `COc1c(C)c2c(c(O)c1C=O)C(=O)C[C@@H](c1ccccc1)O2` it was 269 µM.

A further series relates to MDCK. The experiment in a line: Cytotoxicity against MDCK cells at 97.56 uM after 48 hrs by neutral red dye assay. The settings on record: dog. In kind it is cell-based, Canis lupus familiaris.
Consider `CCOC(=O)C1=C[C@@H](OC(CC)CC)[C@H](NC(C)=O)[C@@H](N)C1` [OSELTAMIVIR], for which the Activity is 7%.

A further series has as its target T1, Neuraminidase. Briefly: Inhibition of Influenza A virus (A/chicken/Korea/01310/2001 (H9N2)) neuraminidase after 30 mins by spectrofluorimetric analysis.
Conditions: not given
Regarding `Cc1c(O)c(C)c2c(c1O)C(=O)C[C@@H](c1ccccc1)O2` [DEMETHOXYMATTEUCINOL], half-maximal inhibition (IC50) required 319 µM.
The same measure, in the same setting: the same measure for `Cc1c(O)cc(O)c2c1O[C@H](c1ccccc1)CC2=O`: more than 500 µM; for `Cc1c(O)c(C)c2c(c1O)C(=O)[C@H](O)[C@@H](c1ccccc1)O2`: 368 µM; for `COc1c(C)c(O)c2c(c1C)O[C@H](c1ccccc1)CC2=O`: more than 500 µM.
`COc1c(C)c(O)c(C)c2occ(-c3ccccc3)c(=O)c12`: the IC50 worked out at 391 µM.
The molecule `COc1c(C)c(O)c(C)c2c1C(=O)C[C@@](O)(c1ccccc1)O2` came in with an IC50 of 285 µM.
Same read-out and setting: in the case of `COc1cc(O)c(C)c2c1C(=O)C[C@@H](c1ccccc1)O2` it was more than 500 µM; in that of `COc1c(C)c(O)c2c(c1C=O)O[C@H](c1ccccc1)CC2=O`, 299 µM.
On the same count and under the same terms, in the case of `COc1c(C)c(O)c(C)c2oc(-c3ccccc3)cc(=O)c12` it was 363 µM; in that of `COc1c(C)c2c(c(O)c1C=O)C(=O)C[C@@H](c1ccccc1)O2`, 256 µM.
